pIC50: −log10 of the molar value.
Key:
[1] = molecular target: T1, Potassium voltage-gated channel subfamily A member 3 (Homo sapiens, UniProt P22001); assay: Relative T cell IC50 compared to IC50 for correolide assay; type: functional, cell-based
Summary of the method: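 Ratio of correolide IC50 to compound IC50 in the anti-CD3-stimulated human peripheral blood T cell proliferation assay; a larger value means greater potency.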

[2] = molecular target: T1, Potassium voltage-gated channel subfamily A member 3; assay: Inhibitory activity against voltage-gated potassium channel subunit Kv1.3 of human T cells; type: functional, cell-based, T-cell
[3] = molecular target: T1, Potassium voltage-gated channel subfamily A member 3; assay: Inhibition of voltage-gated potassium channel subunit Kv1.3 in chinese hamster ovary cells; type: functional, cell-based
Summary of the method: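 Depolarization-induced ⁸⁶Rb⁺ efflux measured in CHO cells stably transfected with human Kv1.3 channel (Rb_Kv functional assay), with short compound incubation; IC50 reported.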

[4] = molecular target: T1, Potassium voltage-gated channel subfamily A member 3; assay: Inhibitory activity against voltage-gated potassium channel subunit Kv1.3; type: functional

T1 sequence (P22001 whole entry): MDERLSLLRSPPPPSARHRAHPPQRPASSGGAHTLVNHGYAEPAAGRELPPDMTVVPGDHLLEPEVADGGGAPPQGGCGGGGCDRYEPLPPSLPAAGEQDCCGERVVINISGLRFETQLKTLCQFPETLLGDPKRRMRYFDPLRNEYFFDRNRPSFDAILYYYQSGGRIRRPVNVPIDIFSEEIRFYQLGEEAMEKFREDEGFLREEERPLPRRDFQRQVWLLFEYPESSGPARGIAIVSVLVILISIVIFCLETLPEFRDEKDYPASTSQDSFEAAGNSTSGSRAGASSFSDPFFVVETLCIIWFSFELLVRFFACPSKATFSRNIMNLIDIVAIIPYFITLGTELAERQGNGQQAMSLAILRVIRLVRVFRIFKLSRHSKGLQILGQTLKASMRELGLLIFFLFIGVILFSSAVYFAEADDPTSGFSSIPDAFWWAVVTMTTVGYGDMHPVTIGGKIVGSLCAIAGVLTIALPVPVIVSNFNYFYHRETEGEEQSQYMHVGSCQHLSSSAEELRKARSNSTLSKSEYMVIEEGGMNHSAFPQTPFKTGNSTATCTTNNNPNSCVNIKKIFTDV

| Compound | Ratio [1] | pIC50 [2] | pIC50 [3] | pIC50 [4] |
| --- | --- | --- | --- | --- |
| CC(=O)Oc1ccccc1CCC1(O)C(C)=C[C@@H](OC(C)=O)[C@@]2(C)C1CC[C@]1(C)C2[C@H](OC(C)=O)[C@H](OC(C)=O)[C@@]2([C@@H](C)OC(C)=O)COCC=CC12 (stereo partly drawn) | – | – | 7.51 | – |
| CCc1ccccc1[C@H](CC)CC1(O)C(C)=C[C@@H](OC(C)=O)[C@@]2(C)C1CC[C@]1(C)C2[C@H](OC(C)=O)[C@H](OC(C)=O)[C@@]2([C@@H](C)OC(C)=O)COCC=CC12 (stereo partly drawn) | – | – | 7.92 | – |
| CC(=O)O[C@H]1C2[C@@](C)(CCC3C(O)(CCc4ccccc4O)C(C)=C[C@@H](OC(C)=O)[C@@]32C)C2C=CCOC[C@]2([C@@H](C)OC(C)=O)[C@H]1OC(C)=O (stereo partly drawn) | 0.43 | 6.37 | 7.59 | – |
| CC(=O)O[C@H]1C2[C@@](C)(CCC3C(O)(CCc4ccccc4C(F)(F)F)C(C)=C[C@@H](OC(C)=O)[C@@]32C)C2C=CCOC[C@]2([C@@H](C)OC(C)=O)[C@H]1OC(C)=O (stereo partly drawn) | 0.1 | 5.74 | 7.06 | – |
| C=CC[C@H](CC1(O)C(C)=C[C@@H](OC(C)=O)[C@@]2(C)C1CC[C@]1(C)C2[C@H](OC(C)=O)[C@H](OC(C)=O)[C@@]2([C@@H](C)OC(C)=O)COCC=CC12)c1ccccc1CC (stereo partly drawn) | – | – | 7.32 | – |
| CCc1ccccc1[C@H](C)CC1(O)C(C)=C[C@@H](OC(C)=O)[C@@]2(C)C1CC[C@]1(C)C2[C@H](OC(C)=O)[C@H](OC(C)=O)[C@@]2([C@@H](C)OC(C)=O)COCC=CC12 (stereo partly drawn) | 5 | 7.43 | 7.55 | – |
| CC(=O)O[C@H]1C2[C@@](C)(CCC3C(O)(CCc4ccccc4)C(C)=C[C@@H](OC(C)=O)[C@@]32C)C2C=CCOC[C@]2([C@@H](C)OC(C)=O)[C@H]1OC(C)=O (stereo partly drawn) | 0.4 | 6.34 | 7.59 | – |
| COC(=O)C12O[C@@H]1C(=O)CC1(O)C3CC[C@]4(C)C([C@H](OC(C)=O)[C@H](OC(C)=O)[C@@]5([C@@H](C)OC(C)=O)COCC=CC45)[C@@]3(C)[C@H](OC(C)=O)[C@H](OC(C)=O)[C@]12C (stereo partly drawn) | – | – | – | 7.46 |
| CCOc1ccccc1[C@H](C)CC1(O)C(C)=C[C@@H](OC(C)=O)[C@@]2(C)C1CC[C@]1(C)C2[C@H](OC(C)=O)[C@H](OC(C)=O)[C@@]2([C@@H](C)OC(C)=O)COCC=CC12 (stereo partly drawn) | 15 | 7.91 | 7.43 | – |
| COc1ccccc1CCC1(O)C(C)=C[C@@H](OC(C)=O)[C@@]2(C)C1CC[C@]1(C)C2[C@H](OC(C)=O)[C@H](OC(C)=O)[C@@]2([C@@H](C)OC(C)=O)COCC=CC12 (stereo partly drawn) | 1.3 | 6.85 | 7.85 | – |
| COc1ccccc1[C@H](C)C[C@]1(O)C(C)=C[C@@H](OC(C)=O)[C@]2(C)C3[C@H](OC(C)=O)[C@H](OC(C)=O)[C@@]4([C@@H](C)OC(C)=O)COCC=CC4[C@]3(C)CCC21 (stereo partly drawn) | 7.2 | 7.59 | 7.72 | – |
| CC(=O)O[C@H]1C2[C@@](C)(CCC3C(O)(C(C)Cc4ccccc4)C(C)=C[C@@H](OC(C)=O)[C@@]32C)C2C=CCOC[C@]2([C@@H](C)OC(C)=O)[C@H]1OC(C)=O (stereo partly drawn) | – | – | 6.70 | – |
| C=CC[C@H](CC1(O)C(C)=C[C@@H](OC(C)=O)[C@@]2(C)C1CC[C@]1(C)C2[C@H](OC(C)=O)[C@H](OC(C)=O)[C@@]2([C@@H](C)OC(C)=O)COCC=CC12)c1ccccc1OC (stereo partly drawn) | 5.6 | 7.48 | 7.68 | – |
| C=C1C[C@@]2(O)C3CC[C@]4(C)C([C@H](OC(C)=O)[C@H](OC(C)=O)[C@@]5([C@@H](C)OC(C)=O)COC(=O)C=CC45)[C@@]3(C)[C@H](OC(C)=O)[C@H](OC(C)=O)[C@@]2(C)C2(C(=O)OC)O[C@H]12 (stereo partly drawn) [CORRELOID] | – | 6.74 | 7.00 | – |
| CC(=O)O[C@H]1C2[C@@](C)(CCC3C(O)(CCCc4ccccc4)C(C)=C[C@@H](OC(C)=O)[C@@]32C)C2C=CCOC[C@]2([C@@H](C)OC(C)=O)[C@H]1OC(C)=O (stereo partly drawn) | – | – | 6.82 | – |
| CC(=O)O[C@H]1C2[C@@](C)(CCC3C(O)(c4ccccc4)C(C)=C[C@@H](OC(C)=O)[C@@]32C)C2C=CCOC[C@]2([C@@H](C)OC(C)=O)[C@H]1OC(C)=O (stereo partly drawn) | – | – | 5.70 | – |
| CC[C@H](CC1(O)C(C)=C[C@@H](OC(C)=O)[C@@]2(C)C1CC[C@]1(C)C2[C@H](OC(C)=O)[C@H](OC(C)=O)[C@@]2([C@@H](C)OC(C)=O)COCC=CC12)c1ccccc1OC (stereo partly drawn) | 6.3 | 7.53 | 7.55 | – |
| CC(=O)O[C@H]1C2[C@@](C)(CCC3C(=O)C(C)=C[C@@H](OC(C)=O)[C@@]32C)C2C=CCOC[C@]2([C@@H](C)OC(C)=O)[C@H]1OC(C)=O (stereo partly drawn) | – | – | – | 5.25 |
| CC(=O)O[C@H]1C2[C@@](C)(CCC3C(O)(CCC=C(C)C)C(C)=C[C@@H](OC(C)=O)[C@@]32C)C2C=CCOC[C@]2([C@@H](C)OC(C)=O)[C@H]1OC(C)=O (stereo partly drawn) | – | – | 7.68 | – |
| CCOc1ccccc1CCC1(O)C(C)=C[C@@H](OC(C)=O)[C@@]2(C)C1CC[C@]1(C)C2[C@H](OC(C)=O)[C@H](OC(C)=O)[C@@]2([C@@H](C)OC(C)=O)COCC=CC12 (stereo partly drawn) | 2.3 | 7.10 | 7.47 | – |
| CC(=O)O[C@H]1C2[C@@](C)(CCC3C(O)(CCCCc4ccccc4)C(C)=C[C@@H](OC(C)=O)[C@@]32C)C2C=CCOC[C@]2([C@@H](C)OC(C)=O)[C@H]1OC(C)=O (stereo partly drawn) | – | – | 6.57 | – |
| COc1cccc(CCC2(O)C(C)=C[C@@H](OC(C)=O)[C@@]3(C)C2CC[C@]2(C)C3[C@H](OC(C)=O)[C@H](OC(C)=O)[C@@]3([C@@H](C)OC(C)=O)COCC=CC23)c1 (stereo partly drawn) | 0.14 | 5.88 | 7.62 | – |
| C=CCCC1(O)C(C)=C[C@@H](OC(C)=O)[C@@]2(C)C1CC[C@]1(C)C2[C@H](OC(C)=O)[C@H](OC(C)=O)[C@@]2([C@@H](C)OC(C)=O)COCC=CC12 (stereo partly drawn) | – | – | 6.18 | – |
| C=CC1(O)C(C)=C[C@@H](OC(C)=O)[C@@]2(C)C1CC[C@]1(C)C2[C@H](OC(C)=O)[C@H](OC(C)=O)[C@@]2([C@@H](C)OC(C)=O)COCC=CC12 (stereo partly drawn) | – | – | 5.74 | – |
| C=CCC1(O)C(C)=C[C@@H](OC(C)=O)[C@@]2(C)C1CC[C@]1(C)C2[C@H](OC(C)=O)[C@H](OC(C)=O)[C@@]2([C@@H](C)OC(C)=O)COCC=CC12 (stereo partly drawn) | – | – | 6.84 | – |
| COc1ccc(CCC2(O)C(C)=C[C@@H](OC(C)=O)[C@@]3(C)C2CC[C@]2(C)C3[C@H](OC(C)=O)[C@H](OC(C)=O)[C@@]3([C@@H](C)OC(C)=O)COCC=CC23)cc1 (stereo partly drawn) | – | – | 6.89 | – |
| CC(=O)O[C@H]1C2[C@@](C)(CCC3C(O)(CC(C)(C)c4ccccc4)C(C)=C[C@@H](OC(C)=O)[C@@]32C)C2C=CCOC[C@]2([C@@H](C)OC(C)=O)[C@H]1OC(C)=O (stereo partly drawn) | 1 | 6.74 | 7.72 | – |

More lines, now with the values ahead:

| Ratio [1] | pIC50 [2] | pIC50 [3] | pIC50 [4] | Compound |
| --- | --- | --- | --- | --- |
| 5.8 | 7.50 | 7.77 | – | C=C(CC1(O)C(C)=C[C@@H](OC(C)=O)[C@@]2(C)C1CC[C@]1(C)C2[C@H](OC(C)=O)[C@H](OC(C)=O)[C@@]2([C@@H](C)OC(C)=O)COCC=CC12)c1ccccc1SCC (stereo partly drawn) |
| 7.2 | 7.59 | 7.36 | – | C=C(CC1(O)C(C)=C[C@@H](OC(C)=O)[C@@]2(C)C1CC[C@]1(C)C2[C@H](OC(C)=O)[C@H](OC(C)=O)[C@@]2([C@@H](C)OC(C)=O)COCC=CC12)c1ccccc1CC (stereo partly drawn) |
| – | – | 6.42 | – | CC(=O)O[C@H]1C2[C@@](C)(CCC3C(O)(Cc4ccccc4)C(C)=C[C@@H](OC(C)=O)[C@@]32C)C2C=CCOC[C@]2([C@@H](C)OC(C)=O)[C@H]1OC(C)=O (stereo partly drawn) |
| – | – | 6.59 | – | C=C(CC1(O)C(C)=C[C@@H](OC(C)=O)[C@@]2(C)C1CC[C@]1(C)C2[C@H](OC(C)=O)[C@H](OC(C)=O)[C@@]2([C@@H](C)OC(C)=O)COCC=CC12)c1ccccc1[S+](C)[O-] (stereo in doubt; 35) |
| – | – | 6.84 | – | C=C(CC1(O)C(C)=C[C@@H](OC(C)=O)[C@@]2(C)C1CC[C@]1(C)C2[C@H](OC(C)=O)[C@H](OC(C)=O)[C@@]2([C@@H](C)OC(C)=O)COCC=CC12)c1ccccc1[S+](C)[O-] (stereo in doubt; 34) |
| 1.4 | 6.88 | 7.72 | – | C=C(C[C@]1(O)C(C)=C[C@@H](OC(C)=O)[C@]2(C)C3[C@H](OC(C)=O)[C@H](OC(C)=O)[C@@]4([C@@H](C)OC(C)=O)COCC=CC4[C@]3(C)CCC21)c1ccccc1 (stereo partly drawn) |
| – | – | 6.45 | – | C=C(CC1(O)C(C)=C[C@@H](OC(C)=O)[C@@]2(C)C1CC[C@]1(C)C2[C@H](OC(C)=O)[C@H](OC(C)=O)[C@@]2([C@@H](C)OC(C)=O)COCC=CC12)c1ccccc1S(=O)OC (stereo partly drawn) |
| 0.75 | 6.61 | 7.13 | – | CC(=O)O[C@H]1C2[C@@](C)(CCC3C(O)(CCc4ccccc4F)C(C)=C[C@@H](OC(C)=O)[C@@]32C)C2C=CCOC[C@]2([C@@H](C)OC(C)=O)[C@H]1OC(C)=O (stereo partly drawn) |
| 1.8 | 6.99 | 7.92 | – | CC(=O)O[C@H]1C2[C@@](C)(CCC3C(O)(C[C@@H](C)c4ccccc4)C(C)=C[C@@H](OC(C)=O)[C@@]32C)C2C=CCOC[C@]2([C@@H](C)OC(C)=O)[C@H]1OC(C)=O (stereo partly drawn) |
| 12.5 | 7.83 | 7.85 | – | C=C(CC1(O)C(C)=C[C@@H](OC(C)=O)[C@@]2(C)C1CC[C@]1(C)C2[C@H](OC(C)=O)[C@H](OC(C)=O)[C@@]2([C@@H](C)OC(C)=O)COCC=CC12)c1ccccc1SC (stereo partly drawn) |
| 3.6 | 7.29 | 7.96 | – | C=C(CC1(O)C(C)=C[C@@H](OC(C)=O)[C@@]2(C)C1CC[C@]1(C)C2[C@H](OC(C)=O)[C@H](OC(C)=O)[C@@]2([C@@H](C)OC(C)=O)COCC=CC12)c1ccccc1OC (stereo partly drawn) |
| 0.3 | 6.21 | 6.92 | – | CC(=O)O[C@H]1C2[C@@](C)(CCC3C(O)(C[C@H](C)c4ccccc4)C(C)=C[C@@H](OC(C)=O)[C@@]32C)C2C=CCOC[C@]2([C@@H](C)OC(C)=O)[C@H]1OC(C)=O (stereo partly drawn) |
| 0.95 | 6.71 | 7.39 | – | CC(=O)O[C@H]1C2[C@@](C)(CCC3C(O)(CCc4ccccc4C)C(C)=C[C@@H](OC(C)=O)[C@@]32C)C2C=CCOC[C@]2([C@@H](C)OC(C)=O)[C@H]1OC(C)=O (stereo partly drawn) |

— ChEMBL document CHEMBL1144256, “Potent Kv1.3 inhibitors from correolide-modification of the C18 position” (Bioorg Med Chem Lett, 2005)
